Values after ≈ are worked out from the molar mass of the structure shown.
What was measured:
Staphylococcus aureus [1] = assay: Antimicrobial activity against Staphylococcus aureus ATCC 6538 assessed as diameter of growth inhibition at 128 ug/ml by radial diffusion assay; format: functional; conditions: dose 128 µg/ml
Outline: (§1)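 Agar well diffusion. Overnight cultures inoculated at 1% into 0.75% soft agar (TSB for S. aureus, LB for P. aeruginosa). Each well received 80 μL of peptide at 128 μg mL−1 in water with 10% DMSO; 10% DMSO served as negative control. Inhibition zone diameter scored after strain-specific incubation.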

Pseudomonas aeruginosa [2] = assay: Antimicrobial activity against Pseudomonas aeruginosa ATCC […] assessed as diameter of growth inhibition at 128 ug/ml by radial diffusion assay; format: functional; conditions: dose 128 µg/ml; outline: as §1
Staphylococcus aureus [3] = assay: Antimicrobial activity against Staphylococcus aureus ATCC 6538 assessed as growth inhibition by microdilution assay; format: functional
Outline: (§2)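 Twofold serial microdilution of peptide (stocks 2 mg mL−1, diluted to 512 μg mL−1 in water with 10% DMSO) in strain medium, about 1 × 10^4 cfu per well. Media: TSB 20 h 37 °C (S. aureus, L. monocytogenes, B. subtilis, E. faecalis); LB 20 h 37 °C (P. aeruginosa, S. enterica, E. coli); Brucella 48 h 37 °C (C. coli). A595 read; MIC = lowest concentration with no visible growth; triplicate.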

Listeria monocytogenes = assay: Antimicrobial activity against Listeria monocytogenes ATCC 19111 assessed as growth inhibition by microdilution assay; format: functional; outline: as §2
Bacillus subtilis = assay: Antimicrobial activity against Bacillus subtilis ATCC 23957 assessed as growth inhibition by microdilution assay; format: functional; outline: as §2
Enterococcus faecalis = assay: Antimicrobial activity against Enterococcus faecalis ATCC 29212 assessed as growth inhibition by microdilution assay; format: functional; outline: as §2
Clostridium perfringens = assay: Antimicrobial activity against Clostridium perfringens ATCC 3628 assessed as growth inhibition by microdilution assay; format: functional
Outline: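 Broth microdilution: twofold serial peptide dilutions in reinforced clostridial medium (RCM), seeded with about 1 × 10^4 cfu per well, incubated 20 h at 37 °C. Working solution 512 μg mL−1 made from a 2 mg mL−1 stock in water with 10% DMSO. Growth read as absorbance at 595 nm. MIC taken as the lowest concentration giving complete inhibition of visible growth; run in triplicate.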

Pseudomonas aeruginosa [4] = assay: Antimicrobial activity against Pseudomonas aeruginosa ATCC […] assessed as growth inhibition by microdilution assay; format: functional; outline: as §2
[5] = Antimicrobial activity against Salmonella enterica serovar Newport ATCC 6962 assessed as growth inhibition by microdilution assay; format: functional, Salmonella enterica subsp. enterica serovar Newport; outline: as §2
Escherichia coli = assay: Antimicrobial activity against Escherichia coli ATCC 25922 assessed as growth inhibition by microdilution assay; format: functional; outline: as §2
Campylobacter coli = assay: Antimicrobial activity against Campylobacter coli ATCC 33559 assessed as growth inhibition by microdilution assay; format: functional; outline: as §2
[6] = Hemolytic activity in human erythrocytes at 128 ug/ml measured after 1 hr by absorbance based assay relative to control; format: toxicity, cell-based, Erythrocyte; conditions: at 128 µg/mL, read-out: Activity
Outline: (§3)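 Washed human donor erythrocytes at 1% hematocrit in PBS pH 7.4 exposed to twofold peptide dilutions (final 2–256 μg mL−1, up to 1% DMSO) for 1 h at 37 °C. After centrifugation, supernatant A405 read. % hemolysis relative to PBS (0%) and 1% Triton X-100 (100%). Triplicate; mean ± SEM.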

[7] = Hemolytic activity in human erythrocytes at 256 ug/ml measured after 1 hr by absorbance based assay relative to control; format: toxicity, cell-based, Erythrocyte; conditions: at 256 µg/mL, read-out: Activity; outline: as §3
[8] = Cytotoxicity against human Caco-2 cells assessed as inhibition of cell viability incubated for 48 hrs by Cell Titer GLO assay; format: toxicity, cell-based
Outline: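 Caco-2 cells in DMEM with 10% FCS, seeded 25 000 per well, adhered overnight, then given peptide at 2–256 μg mL−1 in complete medium for 48 h at 37 °C, 5% CO2. Controls: cisplatin 125 μM; 0.1% DMSO medium. Viability by ATP luminescence (CellTiter-Glo) versus untreated cells; IC50 from dose–response; mean ± SEM of at least three independent experiments.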

Row | Compound | Activity (Staphylococcus aureus [1]) [mm] | Activity (Pseudomonas aeruginosa [2]) [mm] | MIC (Staphylococcus aureus [3]) [µg/mL] | MIC (Listeria monocytogenes) [µg/mL] | MIC (Bacillus subtilis) [µg/mL] | MIC (Enterococcus faecalis) [µg/mL] | MIC (Clostridium perfringens) [µg/mL] | MIC (Pseudomonas aeruginosa [4]) [µg/mL] | MIC [5] [µg/mL] | MIC (Escherichia coli) [µg/mL] | MIC (Campylobacter coli) [µg/mL] | hemolysis at 1 h, 128 ug/ml [6] [%] | hemolysis at 1 h, 256 ug/ml [7] [%] | IC50 at 48 h [8] [µg/mL]
1 | CC[C@H](C)[C@H](O)C(=O)N[C@@H](CO)C(=O)N[C@@H](CC(C)C)C(=O)N[C@H](CCCN)C(=O)N[C@H](C(=O)N[C@H](C(=O)N[C@H](C(=O)N[C@H](CCCCN)C(=O)N[C@H](C(=O)N[C@H](C(=O)N[C@@H](CCCCN)C(=O)N[C@H](Cc1ccc(O)cc1)C(=O)N[C@@H](CC(C)C)C(=O)N[C@H](CO)C(C)C)C(C)C)C(C)C)C(C)C)[C@@H](C)CC)[C@@H](C)CC | 11 | 12 | 8 | 1 | 2 | > 128 | 8 | 4 | > 128 | 32 | 32 | 1.2 | 4.9 | 42.2 (≈ 26.6 µM)
2 | CC[C@H](NC(=O)[C@@H](O)[C@@H](C)CC)C(=O)N[C@@H](CC(C)C)C(=O)N[C@H](CCCN)C(=O)N[C@H](C(=O)N[C@H](C(=O)N[C@H](C(=O)N[C@H](CCCCN)C(=O)N[C@H](C(=O)N[C@H](C(=O)N[C@@H](CCCCN)C(=O)N[C@H](Cc1ccc(O)cc1)C(=O)N[C@@H](CC(C)C)C(=O)N[C@H](C(N)=O)C(C)C)C(C)C)C(C)C)C(C)C)[C@@H](C)CC)[C@@H](C)CC | 7 | 7 | 2 | 2 | 2 | 64 | 8 | 2 | > 128 | > 128 | 16 | 23.3 | 38.2 | 11.3 (≈ 7.07 µM)
3 | C/C=C(/NC(=O)[C@@H](O)[C@@H](C)CC)C(=O)N[C@@H](CC(C)C)C(=O)N[C@H](CCCN)C(=O)N[C@H](C(=O)N[C@H](C(=O)N[C@H](C(=O)N[C@H](CCCCN)C(=O)N[C@H](C(=O)N[C@H](C(=O)N[C@@H](CCCCN)C(=O)N[C@H](Cc1ccc(O)cc1)C(=O)N[C@@H](CC(C)C)C(=O)N[C@H](CO)C(C)C)C(C)C)[C@@H](C)CC)C(C)C)[C@@H](C)CC)[C@@H](C)CC | 11 | 12 | 2 | 1 | 0.5 | 2 | 2 | 1 | 64 | 32 | 8 | 55 | 89.9 | 6.5 (≈ 4.07 µM)
4 | CC[C@H](C)[C@H](O)C(=O)N[C@H](C(=O)N[C@@H](CC(C)C)C(=O)N[C@H](CCCN)C(=O)N[C@H](C(=O)N[C@H](C(=O)N[C@H](C(=O)N[C@H](CCCCN)C(=O)N[C@H](C(=O)N[C@H](C(=O)N[C@@H](CCCCN)C(=O)N[C@H](Cc1ccc(O)cc1)C(=O)N[C@@H](CC(C)C)C(=O)N[C@H](CO)C(C)C)C(C)C)C(C)C)C(C)C)[C@@H](C)CC)[C@@H](C)CC)[C@@H](C)O | 11 | 12 | 2 | 4 | 1 | 16 | 4 | 2 | > 128 | 32 | 16 | 1.2 | 4.9 | 32.2 (≈ 20.1 µM)
5 | CC[C@H](C)[C@H](O)C(=O)N[C@@H](C)C(=O)N[C@@H](CC(C)C)C(=O)N[C@H](CCCN)C(=O)N[C@H](C(=O)N[C@H](C(=O)N[C@H](C(=O)N[C@H](CCCCN)C(=O)N[C@H](C(=O)N[C@H](C(=O)N[C@@H](CCCCN)C(=O)N[C@H](Cc1ccc(O)cc1)C(=O)N[C@@H](CC(C)C)C(=O)N[C@H](CO)C(C)C)C(C)C)C(C)C)C(C)C)[C@@H](C)CC)[C@@H](C)CC | 11 | 12 | 2 | 1 | 2 | 4 | 2 | 1 | > 128 | 64 | 8 |  |  | 13.5 (≈ 8.59 µM)
6 | C/C=C(/NC(=O)[C@@H](O)[C@@H](C)CC)C(=O)N[C@@H](CC(C)C)C(=O)N[C@H](CCCN)C(=O)N[C@H](C(=O)N[C@H](C(=O)N[C@H](C(=O)N[C@H](CCCCN)C(=O)N[C@H](C(=O)N[C@H](C(=O)N[C@@H](CCCCN)C(=O)N[C@H](Cc1ccc(O)cc1)C(=O)N[C@@H](CC(C)C)C(=O)N[C@H](CO)C(C)C)C(C)C)C(C)C)C(C)C)C(C)C)[C@@H](C)CC | 11 | 12 | 4 | 1 | 2 | 16 | 4 | 2 | > 128 | 32 | 16 | 1.65 |  | 25.7 (≈ 16.4 µM)
7 | CC[C@H](NC(=O)[C@@H](NC(C)=O)[C@@H](C)CC)C(=O)N[C@@H](CC(C)C)C(=O)N[C@H](CCCN)C(=O)N[C@H](C(=O)N[C@H](C(=O)N[C@H](C(=O)N[C@H](CCCCN)C(=O)N[C@H](C(=O)N[C@H](C(=O)N[C@@H](CCCCN)C(=O)N[C@H](Cc1ccc(O)cc1)C(=O)N[C@@H](CC(C)C)C(=O)N[C@H](CO)C(C)C)C(C)C)C(C)C)C(C)C)[C@@H](C)CC)[C@@H](C)CC | 7 | 7 | 2 | 2 | 4 | 32 | 2 | 2 | > 128 | > 128 | 16 | 23.3 | 38.2 | 17.6 (≈ 10.8 µM)
8 | CC[C@H](C)[C@H](O)C(=O)N[C@H](C(=O)N[C@@H](CC(C)C)C(=O)N[C@H](CCCN)C(=O)N[C@H](C(=O)N[C@H](C(=O)N[C@H](C(=O)N[C@H](CCCCN)C(=O)N[C@H](C(=O)N[C@H](C(=O)N[C@@H](CCCCN)C(=O)N[C@H](Cc1ccc(O)cc1)C(=O)N[C@@H](CC(C)C)C(=O)N[C@H](CO)C(C)C)C(C)C)C(C)C)C(C)C)[C@@H](C)CC)[C@@H](C)CC)C(C)C | 7 | 7 | 1 | 1 | 1 | 4 | 4 | 1 | > 128 | > 128 | 8 | 53.1 | 84 | 8.3 (≈ 5.19 µM)

Reference: ChEMBL document CHEMBL6134793, “Synthesis and structure-activity study of the antimicrobial lipopeptide brevibacillin” (RSC Med Chem, 2024)
